# Assay results as given in ChEMBL document CHEMBL1124035, “1-Amino-substituted 4-methyl-5H-pyrido[4,3-b]indoles (gamma-carbolines) as tricyclic analogues of ellipticines: a new class of antineoplastic agents” (1988).
# pIC50: −log10 of the molar value.
# Experiments:
# Calf thymus DNA = assay: Apparent DNA affinity constant; format: nucleic-acid assay; conditions: Bos taurus
# Method in brief: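 Apparent DNA affinity constant was measured by competition with ethidium bromide. Buffer was 20 mM Na2HPO4/NaH2PO4, 0.1 M NaCl, 1 mM EDTA, pH 7.4, with calf thymus DNA at 10 μg/mL. Values are given in 10^6 M⁻¹.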
# L1210 = assay: Ability to reduce the cell count to 50% in L1210 culture cells; format: functional; conditions: Mus musculus, read-out: ID50 (the source's name)
# Method in brief: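 L1210 cells in exponential growth in RPMI 1640 with 2 mM glutamine, penicillin/streptomycin and 10% FCS, 37 °C, 5% CO2. Drugs dissolved in distilled water were added to cells at 0.8 × 10^5 cells/mL for 48 h, then cells were counted. ID50 is the concentration halving cell proliferation versus controls, from regression of dose-response data; mean of two independent experiments.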
# Mus musculus [1] = assay: Antitumor activity against P388 leukemia in mice at a dose of 10 mg/kg administered intraperitoneally for 5 days; format: functional; conditions: route intraperitoneal
# Method in brief: (§1)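 CDF1 hybrid male or female mice, 10 per group, were inoculated ip with 10^6 viable P388 cells on day 0. Drugs in distilled water were given ip (0.1 mL/10 g body weight) daily D1-5. Vehicle, 5-fluorouracil and BD 84 were given the same way. T/C = median survival day of treated / controls × 100; T/C > 128% was significant; cures counted at D60.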
# Mus musculus [2] = assay: Antitumor activity against P388 leukemia in mice at a dose of 50 mg/kg administered intraperitoneally for 5 days; […]; format: functional; conditions: route intraperitoneal
# Method in brief: (§2)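 CDF1 hybrid male or female mice, 10 per group, were inoculated ip on day 0 with 10^6 viable P388 leukemia cells. Drug in distilled water was given ip (0.1 mL/10 g body weight) daily on days 1-5, with vehicle, 5-fluorouracil and BD 84 controls given the same way. T/C = median survival of treated/controls × 100; T/C > 128% counted as significant.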
# Mus musculus [3] = assay: Antitumor activity against P388 leukemia in mice at a dose of 12 mg/kg administered intraperitoneally for 5 days; format: functional; conditions: route intraperitoneal; method in brief: as §1
# Mus musculus [4] = assay: Antitumor activity against P388 leukemia in mice at a dose of 24 mg/kg administered intraperitoneally for 5 days; format: functional; conditions: route intraperitoneal; method in brief: as §2
# Mus musculus [5] = assay: Antitumor activity against P388 leukemia in mice at a dose of 50 mg/kg administered intraperitoneally for 5 days; format: functional, organism-based; design: dose 50 mg/kg; method in brief: as §2
# Mus musculus [6] = assay: Antitumor activity against P388 leukemia in mice at a dose of 6 mg/kg administered intraperitoneally for 5 days; format: functional; conditions: route intraperitoneal; method in brief: as §2
# Mus musculus [7] = assay: Antitumor activity against P388 leukemia in intraperitoneally for 5 days; format: functional; method in brief: as §1
# Mus musculus [8] = assay: Antitumor activity against P388 leukemia in mice at a dose of 80 mg/kg administered intraperitoneally for 5 days; format: functional, organism-based; design: dose 80 mg/kg; method in brief: as §2
# Mus musculus [9] = assay: Antitumor activity against P388 leukemia in mice at a dose of 40 mg/kg administered intraperitoneally for 5 days; format: functional; conditions: route intraperitoneal; method in brief: as §2
# Mus musculus [10] = assay: Antitumor activity against P388 leukemia in mice at a dose of 20 mg/kg administered intraperitoneally for 5 days; format: functional; conditions: route intraperitoneal; method in brief: as §1
Structure (SMILES),K aff (Calf thymus DNA),pIC50 (L1210),also measured
CCN(CC)CCNc1ncc(C)c2c1c1cc(OC)ccc1n2C,80000 M⁻¹,5.92,
CCN(CC)CCCNc1[nH]cc(C)c2nc3ccccc3c1-2.O=C(O)/C=C\C(=O)O.O=C(O)/C=C\C(=O)O,150000 M⁻¹,6.66,T/C (Mus musculus [1]): 130%; T/C (Mus musculus [2]): 175%
COc1ccc2c(c1)c1c(NCC(C)CN(C)C)ncc(C)c1n2C (stereo not given),150000 M⁻¹,6.00,
Cc1cnc(NCCCN(C)C)c2c3ccccc3n(C)c12,150000 M⁻¹,6.46,T/C (Mus musculus [3]): 114%; T/C (Mus musculus [4]): 131%; T/C (Mus musculus [5]): Toxic; T/C (Mus musculus [6]): 107%
CCN(CC)CCCNc1[nH]cc(C)c2nc3ccc(OC)cc3c1-2,220000 M⁻¹,6.52,T/C (Mus musculus [7]): 147%; T/C (Mus musculus [8]): Toxic; T/C (Mus musculus [9]): 176%; T/C (Mus musculus [10]): 149%
